According to ChEMBL document CHEMBL3046951, “Volatile constituents from the leaves of Callicarpa japonica Thunb. and their antibacterial activities” (2004):

What was measured:
Assay type in all cases: functional
Escherichia coli [1] = assay: Antimicrobial activity against Escherichia coli O157:H7 ATCC 43894 assessed as growth inhibition rate at 5.32 mg/l after 72 hr by spectrophotometry; conditions: O157:H7 ATCC 43894, 72 h, read-out: GI
Vibrio parahaemolyticus [2] = assay: Antimicrobial activity against Vibrio parahaemolyticus ATCC 33844 assessed as growth inhibition rate at 5.32 mg/l after 72 hr by spectrophotometry; conditions: ATCC 33844, 72 h, read-out: GI
Staphylococcus aureus [3] = assay: Antimicrobial activity against Staphylococcus aureus ATCC 25923 assessed as growth inhibition rate at 5.32 mg/l after 72 hr by spectrophotometry; conditions: ATCC 25923, 72 h, read-out: GI
Salmonella typhimurium [4] = assay: Antimicrobial activity against Salmonella enterica subsp. enterica serovar Typhimurium ATCC 14028 assessed as growth inhibition rate at 5.32 mg/l after 72 hr by spectrophotometry; conditions: ATCC 14028, 72 h, read-out: GI
Bacillus cereus [5] = assay: Antimicrobial activity against Bacillus cereus ATCC 11778 assessed as growth inhibition rate at 5.32 mg/l after 72 hr by spectrophotometry; conditions: ATCC 11778, 72 h, read-out: GI
Outline: (§1)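 Pure volatile compounds (purity >95%; one at 90%) were tested against B. cereus ATCC 11778. The strain was grown at 30 °C in nutrient broth for 24 h, then subcultured for 18 h. Optical density was read in a Bioscreen C every 24 h for 72 h, with 10% Tween 80 as the control.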

Listeria monocytogenes [6] = assay: Antimicrobial activity against Listeria monocytogenes ATCC 19111 assessed as growth inhibition rate at 5.32 mg/l after 72 hr by spectrophotometry; conditions: ATCC 19111, 72 h, read-out: GI
Outline: (§2)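 L. monocytogenes was grown at 30 °C in tryptic soy broth, subcultured for 18 h, and exposed to pure volatile compounds (>95% purity). Growth was followed by Bioscreen C optical density every 24 h for 72 h against a 10% Tween 80 control.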

Listeria monocytogenes [7] = assay: Antimicrobial activity against Listeria monocytogenes ATCC 19111 assessed as growth inhibition rate at 10.36 mg/l after 72 hr by spectrophotometry; conditions: ATCC 19111, 72 h, read-out: GI; outline: as §2
Vibrio parahaemolyticus [8] = assay: Antimicrobial activity against Vibrio parahaemolyticus ATCC 33844 assessed as growth inhibition rate at 10.36 mg/l after 72 hr by spectrophotometry; conditions: ATCC 33844, 72 h, read-out: GI
Escherichia coli [9] = assay: Antimicrobial activity against Escherichia coli O157:H7 ATCC 43894 assessed as growth inhibition rate at 10.36 mg/l after 72 hr by spectrophotometry; conditions: O157:H7 ATCC 43894, 72 h, read-out: GI
Staphylococcus aureus [10] = assay: Antimicrobial activity against Staphylococcus aureus ATCC 25923 assessed as growth inhibition rate at 10.36 mg/l after 72 hr by spectrophotometry; conditions: ATCC 25923, 72 h, read-out: GI
Bacillus cereus [11] = assay: Antimicrobial activity against Bacillus cereus ATCC 11778 assessed as growth inhibition rate at 10.36 mg/l after 72 hr by spectrophotometry; conditions: ATCC 11778, 72 h, read-out: GI; outline: as §1
Salmonella typhimurium [12] = assay: Antimicrobial activity against Salmonella enterica subsp. enterica serovar Typhimurium ATCC 14028 assessed as growth inhibition rate at 10.36 mg/l after 72 hr by spectrophotometry; conditions: ATCC 14028, 72 h, read-out: GI
Outline: (§3)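 Salmonella Typhimurium ATCC 14028 grown in nutrient broth at 30 °C, precultured 24 h, then subcultured 1:100 for 18 h before testing. Single volatile compounds (>95% pure) were added. OD was read every 24 h over 72 h in a Bioscreen C, with 10% Tween 80 as the comparison control.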

Staphylococcus aureus [13] = assay: Antimicrobial activity against Staphylococcus aureus ATCC 25923 assessed as growth inhibition rate at 43.2 mg/l after 72 hr by spectrophotometry; conditions: ATCC 25923, 72 h, read-out: GI
Bacillus cereus [14] = assay: Antimicrobial activity against Bacillus cereus ATCC 11778 assessed as growth inhibition rate at 43.2 mg/l after 72 hr by spectrophotometry; conditions: ATCC 11778, 72 h, read-out: GI; outline: as §1
Vibrio parahaemolyticus [15] = assay: Antimicrobial activity against Vibrio parahaemolyticus ATCC 33844 assessed as growth inhibition rate at 43.2 mg/l after 72 hr by spectrophotometry; conditions: ATCC 33844, 72 h, read-out: GI
Listeria monocytogenes [16] = assay: Antimicrobial activity against Listeria monocytogenes ATCC 19111 assessed as growth inhibition rate at 43.2 mg/l after 72 hr by spectrophotometry; conditions: ATCC 19111, 72 h, read-out: GI; outline: as §2
Salmonella typhimurium [17] = assay: Antimicrobial activity against Salmonella enterica subsp. enterica serovar Typhimurium ATCC 14028 assessed as growth inhibition rate at 43.2 mg/l after 72 hr by spectrophotometry; conditions: ATCC 14028, 72 h, read-out: GI; outline: as §3
Escherichia coli [18] = assay: Antimicrobial activity against Escherichia coli O157:H7 ATCC 43894 assessed as growth inhibition rate at 43.2 mg/l after 72 hr by spectrophotometry; conditions: O157:H7 ATCC 43894, 72 h, read-out: GI

With `CCCCCC(O)CC` (stereo not drawn) [3-OCTANOL] as the molecule, how does the inhibition of growth at 5.32 µg/mL (Escherichia coli [1]) read?
Its inhibition of growth at 5.32 µg/mL is 8.9%.

And the inhibition of growth at 5.32 µg/mL (Vibrio parahaemolyticus [2])?
Its inhibition of growth at 5.32 µg/mL is 70.7%.

What about the inhibition of growth at 5.32 µg/mL (Staphylococcus aureus [3]) of the same molecule?
The inhibition of growth at 5.32 µg/mL was 52.6%.

And the inhibition of growth at 5.32 µg/mL (Salmonella typhimurium [4])?
The inhibition of growth at 5.32 µg/mL was 20.6%.

And the inhibition of growth at 5.32 µg/mL (Bacillus cereus [5])?
The inhibition of growth at 5.32 µg/mL was 43%.

What about the inhibition of growth at 5.32 µg/mL (Listeria monocytogenes [6]) of the same molecule?
Its inhibition of growth at 5.32 µg/mL is 21.5%.

With `CC/C=C\CO` [CIS-2-PENTEN-1-OL] as the molecule, how does the inhibition of growth at 10.36 µg/mL (Listeria monocytogenes [7]) read?
Its inhibition of growth at 10.36 µg/mL is 0%.

And the inhibition of growth at 10.36 µg/mL (Vibrio parahaemolyticus [8])?
The inhibition of growth at 10.36 µg/mL was 10.5%.

And the inhibition of growth at 10.36 µg/mL (Escherichia coli [9])?
The inhibition of growth at 10.36 µg/mL was 21.9%.

And the inhibition of growth at 10.36 µg/mL (Staphylococcus aureus [10])?
Its inhibition of growth at 10.36 µg/mL is 8.1%.

What about the inhibition of growth at 10.36 µg/mL (Bacillus cereus [11]) of the same molecule?
Its inhibition of growth at 10.36 µg/mL is 20.4%.

What about the inhibition of growth at 10.36 µg/mL (Salmonella typhimurium [12]) of the same molecule?
Its inhibition of growth at 10.36 µg/mL is 9.4%.

With `CC/C=C\CCO` [CIS-3-HEXENOL] as the molecule, how does the inhibition of growth at 43.2 µg/mL (Staphylococcus aureus [13]) read?
The inhibition of growth at 43.2 µg/mL was 21.6%.

And the inhibition of growth at 43.2 µg/mL (Bacillus cereus [14])?
The inhibition of growth at 43.2 µg/mL was 14.3%.

What about the inhibition of growth at 43.2 µg/mL (Vibrio parahaemolyticus [15]) of the same molecule?
The inhibition of growth at 43.2 µg/mL was 73.7%.

What about the inhibition of growth at 43.2 µg/mL (Listeria monocytogenes [16]) of the same molecule?
Its inhibition of growth at 43.2 µg/mL is 10.3%.

What about the inhibition of growth at 43.2 µg/mL (Salmonella typhimurium [17]) of the same molecule?
Its inhibition of growth at 43.2 µg/mL is 56.2%.

What about the inhibition of growth at 43.2 µg/mL (Escherichia coli [18]) of the same molecule?
Its inhibition of growth at 43.2 µg/mL is 41%.
